Source: ChEMBL document CHEMBL3526011, “Metabolic activation of mefenamic acid leading to mefenamyl-S-acyl-glutathione adduct formation in vitro and in vivo in rat” (Drug Metab Dispos, 2012)

Tests used:
[1] = Half life in rat hepatocytes; assay type: ADME, cell-based, Hepatocyte
In short: (§1)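 Authentic acyl-SG thioesters or acyl glucuronide (1 µM) incubated with rat hepatocytes (2 million cells/ml). Quenched at 0–30 min and analysed by LC-MS/MS for % remaining; average of two incubations per time point; half-life derived from the decline.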

[2] = Stability in potassium phosphate buffer at 1 uM at pH 7.4 at 37 degC; assay type: physicochemical; conditions: pH 7.4, 1 µM
In short: (§2)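 Acyl-CoA and acyl glucuronide (1 µM, separate incubations) in 0.1 M potassium phosphate, pH 7.4, 37°C, without GSH. Quenched at 0, 5, 8 and 15 h, n=3 per time point; % remaining determined by LC-MS/MS.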

Hepatocyte [3] = test: Drug level in rat hepatocytes treated with 15.6 uM MFA by LC-MS/MS analysis; assay type: ADME, cell-based
In short: (§3)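 Rat hepatocytes (2 million cells/ml, William's E pH 7.4, 37°C, 95% O2/5% CO2) incubated 10 min with MFA at 0.8–500 µM (11 levels). Quenched and processed for LC-MS/MS MRM of the acyl-SG, acyl glucuronide and acyl-CoA derivatives. Three separate experiments, n=3 incubations per concentration; mean ± S.D.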

Hepatocyte [4] = test: Drug level in rat hepatocytes treated with at 100 uM MFA by LC-MS/MS analysis in presence of 1000 uM (-)-borneol (reference value: 9.1 +/- 4.5); assay type: ADME, cell-based
In short: (§4)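 Rat hepatocytes (2 million cells/ml, 0.5 ml) with 100 µM MFA for 10 min, with or without 1000 µM (−)-borneol (glucuronidation inhibitor; DMSO stock, 0.1% v/v final in controls) or 1000 µM lauric acid (acyl-CoA formation inhibitor; aqueous stock, pH 7). Triplicate incubations; LC-MS/MS MRM; results given as nM and as % of control, mean ± S.D.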

Hepatocyte [5] = test: Drug level in rat hepatocytes treated with 100 uM MFA by reverse phase LC-MS/MS analysis; assay type: ADME, cell-based
In short: (§5)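 Rat hepatocytes at 2 million viable cells/ml in William's E (pH 7.4) at 37°C under 95% O2/5% CO2, with 100 µM MFA for up to 60 min. Quench times 0–60 min; n=3 incubations per point across three separate studies. Acyl-SG and glucuronide quenched with acidic acetonitrile plus CBZ; acyl-CoA quenched with acetonitrile plus CBZ, then hexane extraction. Positive-ion LC-MS/MS MRM; quantified from analyte/CBZ standard curves.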

Hepatocyte [6] = test: Drug level in rat hepatocytes treated with at 100 uM MFA by LC-MS/MS analysis in presence of 1000 uM Lauric acid (reference value: 9.1 +/- 4.5); assay type: ADME, cell-based; in short: as §4
[7] = Drug level in phosphate buffer treated with 1 uM I-SCoA at pH 7.4 at 37 degC in presence of GSH after 60 mins; assay type: physicochemical; conditions: pH 7.4, 1 h
In short: (§6)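 Acyl-CoA or acyl glucuronide (1 µM) in 0.1 M potassium phosphate, pH 7.4, 37°C, with 10 mM GSH, n=3. Quenched at 0, 15, 30, 45 and 60 min with acetonitrile/3% formic acid containing 1 µM CBZ. The acyl-SG product was measured by LC-MS/MS; mean ± S.D.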

GST = test: (§7) Stability in rat liver GST assessed as degradation at 1 uM after 30 mins relative to control; assay type: ADME, tissue-based; conditions: rat liver GST
In short: (§8)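 Acyl-SG thioesters (1 µM) in 0.1 M phosphate buffer, pH 7.4, 37°C (0.2 ml), with or without rat liver GST at 3 units/ml. Duplicates per time point, quenched at 0–60 min with acidic acetonitrile plus CBZ and analysed directly by LC-MS/MS. Degradation at 30 min expressed relative to the no-GST control.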

[8] = Drug level in phosphate buffer treated with 1 uM MFA SCoA at pH 7.4 at 37 degC in presence of GSH after 60 mins; assay type: physicochemical; conditions: pH 7.4, 1 h; in short: as §6
[9] = as §7; assay type: ADME, tissue-based; conditions: 0.5 h, 1 µM; in short: as §8
[10] = Drug level in Sprague-Dawley rat bile treated with 100 mg/kg, ip MFA after 6 hrs by LC-MS/MS analysis; assay type: ADME, organism-based; parameters: dose 100 mg/kg, route intraperitoneal; conditions: in vivo
In short: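 Male Sprague-Dawley rats (300–330 g, n=3) with bile-duct cannulas, housed in metabolic cages; MFA 100 mg/kg i.p. in water, pH 7.0. Artificial bile-salt supplement infused via duodenal cannula at 1 ml/h. Bile collected over 6 h into phosphoric acid on wet ice, centrifuged, and the supernatant quantified by LC-MS/MS against a linear standard curve of analyte/CBZ peak-area ratios.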

Hepatocyte [11] = test: Drug level in rat hepatocytes treated with 100 uM MFA after 60 mins; assay type: ADME, cell-based; conditions: 1 h; in short: as §5
[12] = Half life in rat hepatocytes at 1 uM; assay type: ADME, cell-based, Hepatocyte; in short: as §1
Hepatocyte [13] = test: Drug level in rat hepatocytes treated with 62.5 uM MFA by LC-MS/MS analysis; assay type: ADME, cell-based; in short: as §3
Hepatocyte [14] = test: Retention time in rat hepatocytes treated with 100 uM MFA by positive ion LC-MS/MS analysis; assay type: ADME, cell-based; in short: as §5
Hepatocyte [15] = test: Drug level in cryopreserved human hepatocytes treated with 100 uM MFA at 10 mins incubation; assay type: ADME, cell-based
In short: (§9)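 Human hepatocytes, either cryopreserved 20-donor pooled or a single-donor suspension, thawed or warmed at 37°C, washed in William's E (pH 7.4, 4 mM L-glutamate). Cells at 2 million viable/ml, >95% trypan-blue viability. Incubated with 100 µM MFA at 37°C under 95% O2/5% CO2 with orbital shaking, n=3 per time point. Quench: acetonitrile/3% formic acid with CBZ internal standard; LC-MS/MS MRM.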

Hepatocyte [16] = test: Drug level in rat hepatocytes treated with at 100 uM MFA by LC-MS/MS analysis in presence of 1000 uM Lauric acid (reference value: 619 +/-158); assay type: ADME, cell-based; in short: as §4
Hepatocyte [17] = test: Drug level in rat hepatocytes treated with at 100 uM MFA by LC-MS/MS analysis in presence of 1000 uM (-)-borneol (reference value: 619 +/-158); assay type: ADME, cell-based; in short: as §4
Hepatocyte [18] = test: Drug level in rat hepatocytes treated with 500 uM MFA by LC-MS/MS analysis; assay type: ADME, cell-based; in short: as §3
[19] = Half life in potassium phosphate buffer at 1 uM at pH 7.4 at 37 degC; assay type: physicochemical; in short: as §2
Hepatocyte [20] = test: Drug level in single-donor human hepatocytes in suspension treated with 100 uM MFA at 60 mins incubation; conditions: 1 h
[21] = Increase in drug level in phosphate buffer treated with 1 uM MFA-1-beta-O-G at pH 7.4 at 37 degC in presence of GSH/rat liver GST after 60 mins
In short: (§10)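 Acyl-CoA or acyl glucuronide (1 µM) with 10 mM GSH in 0.1 M potassium phosphate, pH 7.4, 37°C, additionally fortified with rat liver GST (3 units/ml). Up to 60 min; acyl-SG formation measured by LC-MS/MS and compared with incubations lacking GST.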

Hepatocyte [22] = test: Drug level in rat hepatocytes treated with at 100 uM MFA by LC-MS/MS analysis in presence of 1000 uM (-)-borneol (reference value: 334 +/- 76); assay type: ADME, cell-based; in short: as §4
[23] = Increase in drug level in phosphate buffer treated with 1 uM MFA-SCoA at pH 7.4 at 37 degC in presence of GSH/rat liver GST after 60 mins; in short: as §10
[24] = Drug level in phosphate buffer treated with 1 uM MFA-1-beta-O-G at pH 7.4 at 37 degC in presence of GSH after 60 mins; assay type: physicochemical; conditions: pH 7.4, 1 h; in short: as §6
Hepatocyte [25] = test: Drug level in human hepatocytes treated with 100 uM MFA by sensitive LC-MS/MS MRM analysis; assay type: ADME, cell-based; in short: as §9
Hepatocyte [26] = test: Drug level in rat hepatocytes treated with at 100 uM MFA by LC-MS/MS analysis in presence of 1000 uM Lauric acid (reference value: 334 +/- 76); assay type: ADME, cell-based; in short: as §4
[27] = Drug metabolism in rat hepatocytes assessed as acyl migration isomers at 100 uM by positive ion LC-MS/MS analysis; assay type: ADME, cell-based, Hepatocyte
[28] = Drug metabolism in rat hepatocytes assessed as MFA-SCoA by LC-MS/MS analysis; assay type: ADME, cell-based, Hepatocyte; in short: as §3
[29] = Drug metabolism in rat hepatocytes assessed as MFA-SCoA at 100 uM by reverse phase LC-MS/MS analysis; assay type: ADME, cell-based, Hepatocyte; in short: as §5
[30] = Drug metabolism in human hepatocytes assessed as MFA-SG at 100 uM by sensitive LC-MS/MS MRM analysis; assay type: ADME, cell-based, Hepatocyte; in short: as §9
[31] = Drug metabolism in rat hepatocytes assessed as MFA-1-beta-O-G at 100 uM by positive ion LC-MS/MS analysis; assay type: ADME, cell-based, Hepatocyte; in short: as §5
[32] = Drug metabolism in rat hepatocytes assessed as MFA-SG at 100 uM by sensitive LC-MS/MS MRM analysis; assay type: ADME, cell-based, Hepatocyte; in short: as §5
[33] = Drug metabolism in human hepatocytes assessed as MFA-SCoA at 100 uM by reverse phase LC-MS/MS analysis; assay type: ADME, cell-based, Hepatocyte
In short: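 MFA 100 µM with human hepatocytes (2 million viable cells/ml, William's E pH 7.4, 37°C, 95% O2/5% CO2). For the acyl-CoA thioester, quench was acetonitrile without formic acid plus CBZ, followed by hexane extraction. The aqueous layer was analysed by positive-ion LC-MS/MS MRM (m/z 991→224 and 484).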

[34] = Drug metabolism in rat hepatocytes assessed as I-SG thioester at 100 uM at 10 mins incubation by LC-MS/MS analysis; assay type: ADME, cell-based, Hepatocyte
In short: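 Rat hepatocytes (2 million cells/ml, William's E pH 7.4, 37°C, 95% O2/5% CO2) incubated with (R)-ibuprofen 100 µM for 10 min, n=3. Quenched with acetonitrile/3% formic acid containing CBZ. The acyl-SG thioester was quantified by LC-MS/MS against a linear acyl-SG/CBZ peak-area-ratio standard curve.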

Structure (SMILES): Cc1cc(CC(=O)SC[C@H](NC(=O)CC[C@H](N)C(=O)O)C(=O)NCC(=O)O)n(C)c1C(=O)c1ccc(Cl)cc1
- half-life [1]: 0.8 min

Structure (SMILES): Cc1cccc(Nc2ccccc2C(=O)SCCNC(=O)CCNC(=O)C(O)C(C)(C)COP(=O)(O)OP(=O)(O)OC[C@H]2O[C@@H](n3cnc4c(N)ncnc43)[C@H](O)[C@@H]2OP(=O)(O)O)c1C (some centres undefined)
- Stability [2]: Stable
- Drug metabolism (Hepatocyte [3]): 6 nM
- Drug metabolism (Hepatocyte [4]): 8.8 nM
- Drug metabolism (Hepatocyte [5]): metabolite_detected
- Drug metabolism (Hepatocyte [6]): 3.8 nM

Structure (SMILES): CC(C)Cc1ccc(C(C)C(=O)SC[C@H](NC(=O)CC[C@H](N)C(=O)O)C(=O)NCC(=O)O)cc1 (some centres undefined)
- Drug metabolism [7]: 440 nM
- metabolised at 0.5 h, 1 µM (GST): 11%
- Drug metabolism [8]: 440 nM
- half-life [1]: 4 min

Structure (SMILES): N[C@@H](CCC(=O)N[C@@H](CSC(=O)Cc1ccccc1Nc1c(Cl)cccc1Cl)C(=O)NCC(=O)O)C(=O)O
- Stability [9]: Unstable
- half-life [1]: 1 min

Structure (SMILES): Cc1cccc(Nc2ccccc2C(=O)O[C@@H]2O[C@H](C(=O)O)[C@@H](O)[C@H](O)[C@H]2O)c1C
- Drug uptake [10]: 2000 µg
- Drug metabolism (Hepatocyte [11]): 1560 nM
- half-life at 1 µM [12]: > 60 min
- Drug metabolism (Hepatocyte [13]): 700 nM
- Retention_time (Hepatocyte [14]): 11 min
- Drug metabolism (Hepatocyte [15]): 3.5 µM
- Drug metabolism (Hepatocyte [16]): 198 nM
- Drug metabolism (Hepatocyte [17]): 55.1 nM
- Drug metabolism (Hepatocyte [18]): 460 nM
- half-life at 1 µM [19]: 990 min
- Drug metabolism (Hepatocyte [20]): 18.6 µM

Structure (SMILES): Cc1cccc(Nc2ccccc2C(=O)SC[C@H](NC(=O)CC[C@H](N)C(=O)O)C(=O)NCC(=O)O)c1C
- Drug uptake [10]: 17.4 µg
- fold change (FC) [21]: 6
- Drug metabolism (Hepatocyte [22]): 387 nM
- Drug metabolism (Hepatocyte [11]): 50 nM
- fold change (FC) [23]: 1.3
- Drug metabolism [24]: 2.7 nM
- Drug metabolism (Hepatocyte [15]): 0.001 µM
- Drug metabolism (Hepatocyte [25]): metabolite_detected
- Drug metabolism [8]: 208 nM
- Drug metabolism (Hepatocyte [26]): 113 nM
- Drug metabolism (Hepatocyte [5]): metabolite_detected
- Drug metabolism (Hepatocyte [18]): 230 nM

Structure (SMILES): Cc1cccc(Nc2ccccc2C(=O)O)c1C [MEFENAMIC ACID]
- Drug uptake [10]: 4 µg
- Drug metabolism [27]: metabolite_not_detected
- Drug metabolism [28]: Dose-dependent effect
- Drug metabolism [29]: metabolite_detected
- Drug metabolism [30]: metabolite_detected
- Drug metabolism [31]: metabolite_detected
- Drug metabolism [32]: metabolite_detected
- Drug metabolism [33]: metabolite_not_detected
- Drug metabolism [34]: 3 nM
